Assay results: ChEMBL document CHEMBL4373711, “Development of 3,5-Dinitrophenyl-Containing 1,2,4-Triazoles and Their Trifluoromethyl Analogues as Highly Efficient Antitubercular Agents Inhibiting Decaprenylphosphoryl-β-d-ribofuranose 2'-Oxidase” (J Med Chem, 2019)
≈ marks a conversion by molar mass, not a printed value. Calls of active or inactive are those of the source. The rule behind the calls is not given here.

Tests used:
[1] = test system: Mycobacterium tuberculosis; experiment: Antimycobacterial activity against XDR Mycobacterium tuberculosis Praha 131 after 14 days; format: functional; conditions: for MIC99: Praha 131, 336 h
Outline: (§1)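 M. tuberculosis strains (H37Rv and clinical MDR/XDR isolates) tested by microdilution in Šula's semisynthetic medium. Compounds were dissolved in DMSO and tested at 32 to 0.03 µM in twofold steps. Inoculum was a 1.0 McFarland suspension diluted 10-3. Plates were incubated at 37 °C and read at 14 and 21 days.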

[2] = test system: Mycobacterium tuberculosis; experiment: Antimycobacterial activity against Mycobacterium tuberculosis H37Rv CNCTC My 331/88 after 14 days; format: functional; conditions: H37Rv CNCTC My 331/88, 336 h; outline: as §1
[3] = test system: Trichophyton interdigitale; experiment: Antifungal activity against Trichophyton interdigitale ATCC 9533 CCM 8377 at highest concentration measured after 72 to 120 hrs by alamar blue dye based broth microdilution assay; format: functional
[4] = test system: Serratia marcescens; experiment: Antibacterial activity against Serratia marcescens at highest concentration measured after 24 to 48 hrs by alamar blue dye based broth microdilution assay; format: functional, organism-based
[5] = test system: Pichia kudriavzevii; experiment: Antifungal activity against Candida krusei ATCC 6258 CCM8271 at highest concentration measured after 24 to 48 hrs by alamar blue dye based broth microdilution assay; format: functional, organism-based
[6] = test system: Aspergillus flavus; experiment: Antifungal activity against Aspergillus flavus CCM 8363 at highest concentration measured after 24 to 48 hrs by alamar blue dye based broth microdilution assay; format: functional, organism-based
[7] = test system: Klebsiella pneumoniae; experiment: Antibacterial activity against Klebsiella pneumoniae at highest concentration measured after 24 to 48 hrs by alamar blue dye based broth microdilution assay; format: functional, organism-based
[8] = test system: Mycobacterium kansasii; experiment: Antimycobacterial activity against Mycobacterium kansasii CNCTC My 235/80 after 7 days; format: functional; conditions: CNCTC My 235/80, 168 h
Outline: (§2)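 Microdilution in Šula's semisynthetic medium; compounds in DMSO at 32–0.03 µM. Inoculum from 1.0 McFarland suspension diluted 10-4. […] Isoniazid and rifampicin as reference drugs.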

[9] = test system: Staphylococcus aureus; experiment: Antibacterial activity against methicillin-resistant Staphylococcus aureus subsp. aureus ATCC 43300 CCM 4750 at highest concentration measured after 24 to 48 hrs by alamar blue dye based broth microdilution assay; format: functional, organism-based
[10] = Cytotoxicity against human A431 cells assessed as cell viability at 30 uM after 48 hrs by CellTiter 96 aqueous one solution assay relative to control; format: cell-based, A-431; conditions: read-out: Activity
Outline: (§3)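 HepG2 (DMEM, 10% FBS, 1 mM pyruvate) or A431 (DMEM, 10% FBS) seeded 10,000 cells/well, 24 h at 37 °C, 5% CO2, then 30 µM compound for 48 h. MTS reagent 60 min, absorbance 490 nm, background subtracted; 0.1% DMSO vehicle = 100%, 10% SDS = 0% viability.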

[11] = test system: Mycobacterium kansasii; experiment: Antimycobacterial activity against Mycobacterium kansasii CNCTC My 235/80 after 21 days; format: functional; conditions: CNCTC My 235/80, 504 h; outline: as §2
[12] = test system: Mycobacterium kansasii; experiment: Antimycobacterial activity against Mycobacterium kansasii 6509/96 after 21 days; format: functional; conditions: 6509/96, 504 h; outline: as §2
[13] = test system: Mycobacterium tuberculosis; experiment: Antimycobacterial activity against Mycobacterium tuberculosis H37Rv CNCTC My 331/88 after 21 days; format: functional; conditions: H37Rv CNCTC My 331/88, 504 h; outline: as §1
[14] = test system: Mycobacterium avium; experiment: Antimycobacterial activity against Mycobacterium avium CNCTC My 330/88 after 14 days; format: functional; conditions: CNCTC My 330/88, 336 h
Outline: (§4)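 M. avium was tested by microdilution in Šula's semisynthetic medium, with compounds dissolved in DMSO and serially diluted from 1000 down to 1. Inoculum was a 1.0 McFarland suspension diluted 10-5. Plates were incubated at 37 °C and read at 14 and 21 days. […] Isoniazid and rifampicin served as standards.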

[15] = Cytotoxicity against human HepG2 cells assessed as cell viability at 30 uM after 48 hrs by CellTiter 96 aqueous one solution assay relative to control; format: cell-based; conditions: read-out: Activity; outline: as §3
[16] = test system: Pseudomonas aeruginosa; experiment: Antibacterial activity against Pseudomonas aeruginosa ATCC 27853 CCM 3955 at highest concentration measured after 24 to 48 hrs by alamar blue dye based broth microdilution assay; format: functional, organism-based
[17] = test system: Staphylococcus epidermidis; experiment: Antibacterial activity against Staphylococcus epidermidis at highest concentration measured after 24 to 48 hrs by alamar blue dye based broth microdilution assay; format: functional, organism-based
[18] = test system: Enterococcus faecalis; experiment: Antibacterial activity against Enterococcus faecalis ATCC 29212 CCM 4224 at highest concentration measured after 24 to 48 hrs by alamar blue dye based broth microdilution assay; format: functional, organism-based
[19] = test system: Mycobacterium kansasii; experiment: Antimycobacterial activity against Mycobacterium kansasii 6509/96 after 14 days; format: functional; conditions: 6509/96, 336 h; outline: as §2
[20] = test system: Candida albicans; experiment: Antifungal activity against Candida albicans ATCC 24433 CCM 8320 at highest concentration measured after 24 to 48 hrs by alamar blue dye based broth microdilution assay; format: functional, organism-based
[21] = test system: Mycobacterium avium; experiment: Antimycobacterial activity against Mycobacterium avium CNCTC My 330/88 after 21 days; format: functional; conditions: CNCTC My 330/88, 504 h; outline: as §4
[22] = test system: Lichtheimia corymbifera; experiment: Antifungal activity against Lichtheimia corymbifera CCM 8077 at highest concentration measured after 24 to 48 hrs by alamar blue dye based broth microdilution assay; format: functional, organism-based
[23] = test system: Mycobacterium kansasii; experiment: Antimycobacterial activity against Mycobacterium kansasii CNCTC My 235/80 after 14 days; format: functional; conditions: CNCTC My 235/80, 336 h; outline: as §2
[24] = test system: Escherichia coli; experiment: Antibacterial activity against Escherichia coli ATCC 25922 CCM 3954 at highest concentration measured after 24 to 48 hrs by alamar blue dye based broth microdilution assay; format: functional, organism-based
[25] = test system: HepG2; experiment: Cytotoxicity against human HepG2 cells assessed as reduction in cell viability after 48 hrs by CellTiter 96 aqueous one solution assay; format: cell-based; conditions: HepG2, 48 h
[26] = test system: Candida parapsilosis; experiment: Antifungal activity against Candida parapsilosis ATCC 22019 CCM 8260 at highest concentration measured after 24 to 48 hrs by alamar blue dye based broth microdilution assay; format: functional, organism-based
[27] = test system: Staphylococcus aureus; experiment: Antibacterial activity against Staphylococcus aureus subsp. aureus ATCC 29213 CCM 4223 at highest concentration measured after 24 to 48 hrs by alamar blue dye based broth microdilution assay; format: functional, organism-based
[28] = test system: Aspergillus fumigatus; experiment: Antifungal activity against Aspergillus fumigatus ATCC 204305 at highest concentration measured after 24 to 48 hrs by alamar blue dye based broth microdilution assay; format: functional, organism-based
[29] = test system: A-431; experiment: Cytotoxicity against human A431 cells assessed as reduction in cell viability after 48 hrs by CellTiter 96 aqueous one solution assay; format: cell-based; conditions: A-431, 48 h
[30] = test system: Candida tropicalis; experiment: Antifungal activity against Candida tropicalis ATCC 750 CCM 8264 at highest concentration measured after 24 to 48 hrs by alamar blue dye based broth microdilution assay; format: functional, organism-based
[31] = test system: Mycobacterium kansasii; experiment: Antimycobacterial activity against Mycobacterium kansasii 6509/96 after 7 days; format: functional; conditions: 6509/96, 168 h; outline: as §2

Row | Molecule | MIC99 [2] | Activity [3] | Activity [4] | Activity [5] | Activity [6] | Activity [7] | MIC99 [8] | Activity [9] | viability at 48 h, 30 µM [10] | MIC99 [11] | MIC99 [12] | MIC99 [13] | MIC99 [14] | viability at 48 h, 30 µM [15] | Activity [16] | Activity [17] | Activity [18] | MIC99 [19] | Activity [20] | MIC99 [21] | also measured
1 | GENTAMICIN | – | – | – | – | – | – | – | – | – | – | – | – | – | – | – | – | – | – | – | – | MIC>99 [1]: > 8 µM
2 | CN[C@@H]1[C@H](O[C@H]2[C@H](O[C@H]3[C@H](O)[C@@H](O)[C@H](N=C(N)N)[C@@H](O)[C@@H]3N=C(N)N)O[C@@H](C)[C@]2(O)C=O)O[C@@H](CO)[C@H](O)[C@H]1O [STREPTOMYCIN] | – | – | – | – | – | – | – | – | – | – | – | – | – | – | – | – | – | – | – | – | MIC99 [1]: > 32 µM
3 | O=[N+]([O-])c1cc(CSc2nnc(-c3ccccc3)n2C2CCCCC2)cc([N+](=O)[O-])c1 | 1 µM (≈ 0.439 µg/mL) | inactive | inactive | inactive | inactive | inactive | 1 µM (≈ 0.439 µg/mL) | inactive | 131% | 4 µM (≈ 1.76 µg/mL) | 4 µM (≈ 1.76 µg/mL) | 2 µM (≈ 0.879 µg/mL) | 250 µM (≈ 110 µg/mL) | 87% | inactive | inactive | inactive | 2 µM (≈ 0.879 µg/mL) | inactive | 250 µM (≈ 110 µg/mL) | Activity [22]: inactive; MIC99 [23]: 2 µM (≈ 0.879 µg/mL); Activity [24]: inactive; IC50 [25]: > 30 µM; Activity [26]: inactive; Activity [27]: inactive; Activity [28]: inactive; IC50 [29]: > 30 µM; Activity [30]: inactive; MIC99 [31]: 1 µM (≈ 0.439 µg/mL)
4 | Cn1c(SCc2ccc(Br)cc2)nnc1-c1cc([N+](=O)[O-])cc([N+](=O)[O-])c1 | 0.25 µM (≈ 0.113 µg/mL) | inactive | inactive | inactive | inactive | inactive | 0.5 µM (≈ 0.225 µg/mL) | inactive | 137% | 1 µM (≈ 0.45 µg/mL) | 1 µM (≈ 0.45 µg/mL) | 0.5 µM (≈ 0.225 µg/mL) | 8 µM (≈ 3.6 µg/mL) | 152% | inactive | inactive | inactive | 0.5 µM (≈ 0.225 µg/mL) | inactive | 8 µM (≈ 3.6 µg/mL) | Activity [22]: inactive; MIC99 [23]: 0.5 µM (≈ 0.225 µg/mL); Activity [24]: inactive; IC50 [25]: > 30 µM; Activity [26]: inactive; Activity [27]: inactive; Activity [28]: inactive; IC50 [29]: > 30 µM; Activity [30]: inactive; MIC99 [31]: 0.25 µM (≈ 0.113 µg/mL)
5 | O=[N+]([O-])c1cc(CSc2nnc(-c3ccc(Cl)cc3)n2Cc2ccccc2)cc(C(F)(F)F)c1 | 32 µM (≈ 16.2 µg/mL) | inactive | inactive | inactive | inactive | inactive | 32 µM (≈ 16.2 µg/mL) | inactive | 73% | > 32 µM | > 32 µM | > 32 µM | 250 µM (≈ 126 µg/mL) | 107% | inactive | inactive | inactive | > 32 µM | inactive | 250 µM (≈ 126 µg/mL) | Activity [22]: inactive; MIC99 [23]: > 32 µM; Activity [24]: inactive; IC50 [25]: > 30 µM; Activity [26]: inactive; Activity [27]: inactive; Activity [28]: inactive; IC50 [29]: > 30 µM; Activity [30]: inactive; MIC99 [31]: > 32 µM
6 | NCC[C@H](O)C(=O)N[C@@H]1C[C@H](N)[C@@H](O[C@H]2O[C@H](CN)[C@@H](O)[C@H](O)[C@H]2O)[C@H](O)[C@H]1O[C@H]1O[C@H](CO)[C@@H](O)[C@H](N)[C@H]1O [AMIKACIN] | – | – | – | – | – | – | – | – | – | – | – | – | – | – | – | – | – | – | – | – | MIC99 [1]: > 32 µM
7 | O=[N+]([O-])c1cc(CSc2nnc(-c3ccc(Cl)cc3)n2Cc2ccccc2)cc([N+](=O)[O-])c1 | 4 µM (≈ 1.93 µg/mL) | inactive | inactive | inactive | inactive | inactive | 4 µM (≈ 1.93 µg/mL) | inactive | 73% | 8 µM (≈ 3.86 µg/mL) | 8 µM (≈ 3.86 µg/mL) | 4 µM (≈ 1.93 µg/mL) | 250 µM (≈ 120 µg/mL) | 104% | inactive | inactive | inactive | 8 µM (≈ 3.86 µg/mL) | inactive | 250 µM (≈ 120 µg/mL) | Activity [22]: inactive; MIC99 [23]: 8 µM (≈ 3.86 µg/mL); Activity [24]: inactive; IC50 [25]: > 30 µM; Activity [26]: inactive; Activity [27]: inactive; Activity [28]: inactive; IC50 [29]: > 30 µM; Activity [30]: inactive; MIC99 [31]: 8 µM (≈ 3.86 µg/mL)
